Experimental data pooled from the literature.
Protocols differ between the studies behind these lines.
Target: Glycogen synthase kinase-3 alpha (GSK3A, Homo sapiens, UniProt P49840)

C1=C/COCc2cc(ccc2OCCN2CCCC2)Nc2nccc(n2)-c2cccc(c2)COC/1  remaining binding (binding; 0.1 µM): 100%
CO[C@@H]1[C@H](N(C)C(=O)c2ccccc2)C[C@H]2O[C@]1(C)n1c3ccccc3c3c4c(c5c6ccccc6n2c5c31)C(=O)NC4  inhibition (enzyme activity; inhibitor; 1 µM): 14%
CC(=O)ON=C1C=CC(=C(C#N)c2ccccc2)C=C1  activity vs control (enzyme activity; inhibitor; ADP detection; 20 µM): 94%
CCCCC(=O)Nc1ccc(-c2ccc3ncn(CCC)c(=O)c3c2)cn1  remaining binding (binding; competition with immobilised ligand; 0.5 µM): 94%
Cc1cc(O)c(-c2ccc([C@@H](C)CN(C)C)cc2)c2c1[nH]c(=O)c1sccc12  inhibition (enzyme activity; inhibitor; 0.1 µM): -5.76%
Cc1ccc(NC(=O)c2ccnc(C(F)(F)F)c2)cc1-c1cc(OCCO)nc(N2CCOCC2)c1  remaining binding (binding; 1 µM): 100%
COc1ccc2oc(-c3ccc4nc(N)oc4c3)c/c(=N\c3ccccc3NC(=O)CCN)c2c1  remaining binding (binding; 1 µM): 94%
C[C@H]1CC[C@H](n2c3cnccc3c3cnc(Nc4ccc5c(n4)CCN(C(=O)CO)C5)nc32)CC1  remaining signal (cell-free assay; 1 µM): 35%
C=CC(=O)N1CCC([C@@H]2CCNc3c(C(N)=O)c(-c4ccc(Oc5ccccc5)cc4)nn32)CC1  inhibition (enzyme activity; inhibitor; 1 µM): 2%
